In the library only some 5.1% were active in any assay of this set; here they are far more common.
STAT1 inh = STAT1 signaling inhibition; NIH 3T3 STAT1-luciferase reporter, IFN-gamma, luminescence; inhibition, % at 5.5 µM; hit rate 0.35% among 200,000; AID 920;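 active = inhibition above a set limit, the mean inhibition across all tested compounds plus 3 SD, cut at about 34% in these data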;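 note: 0% = IFN-gamma with DMSO and 100% = IFN-gamma with 300 µM nifuroxazide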
STAT3 blocker = inhibitors of IL-6 induced STAT3 signaling. U3A cells, IL-6 STAT3-luciferase reporter, luminescence; host cell line lacks STAT1. inhibition, % at 5.5 µM. hit rate 0.89% among 190,000;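 active = inhibition above the mean inhibition across all screened compounds plus 3 SD, cut at about 44% in these data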;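 note: 0% = DMSO only wells and 100% = 100 µM nifuroxazide control wells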
STAT3 act-1 = increases IL-6 driven STAT3 reporter signal | activation (% of control), % at 5.6 µM | U3A cells, IL-6 STAT3-luciferase reporter, luminescence; 100% = signal with IL-6 EC80 alone | hit rate 0.91% among 190,000;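 active = activation above the screen-wide mean of compound activation plus 3 SD, cut at about 130% in these data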;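 note: 0% = background luminescence of wells with medium and substrate only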
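Material: STAT3-luciferase reporter U3A cells; Probe or stimulus: IL-6 (33 ng/mL); Incubation: compound pre-incubation 1 h before IL-6, then 6 h stimulation at 37 °C; Technique: luminescence from STAT3-driven luciferase reporter; Evaluation: % activation versus median of IL-6-stimulated wells; Controls: IL-6-only high control.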
STAT1 act-1 = STAT1 signaling activation. activation (% of control), % at 5.5 µM. NIH 3T3 STAT1-luciferase reporter, IFN-gamma, luminescence; 100% = IFN-gamma alone, no compound. hit rate 2.6% among 200,000;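 active = activation above the screen-wide mean activation plus 3 SD, cut at about 130% in these data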;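 note: raw ratio to IFN-gamma control signal so 100% means no change and 0% no light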
NF-kB expr up = NF-kB expression increase, human neuronal cells; hit rate 1.6% among 190,000; fold change at 12.5 µM; NF-kB reporter expression; hits give high values; in the data active = fold change above about 3.3
APP 5'UTR act = activates APP 5'UTR luciferase reporter; SH-SY5Y APP 5'UTR luciferase reporter, luminescence; zero percent = DMSO vehicle wells; hit rate 1% among 190,000; activation, % at 2 µM;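 active = activation above a set limit, based on mean plus 3 SD of controls, cut at about 140% in these data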
STAT3 act-2 = STAT3 activation, confirmation assay; shares compounds with STAT3 act-1; U3A STAT3-luciferase reporter, IL-6 potentiation, luminescence; U3A cells lack STAT1; 100 means same as IL-6 alone; potentiation (% of control), % at 5.7 µM; hit rate 64% among 1,200; AID 1267;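 active = percent activation of the STAT3 luciferase reporter above a set limit taken from the earlier primary screen, cut at about 130% in these data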;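 note: 0% = background signal of medium plus substrate and 100% = median of IL-6 with DMSO wells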
NFkB act STAT3ct = activates NF-kappaB, counter-screen to STAT3 activators | shares compounds with STAT3 act-1 | human cells, NF-kappaB reporter activation | activation (% of control), % at 5.7 µM | hit rate 11% among 1,200 | AID 1309; in the data active = activation above about 120%;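 note: reporter induced by TNF-alpha stimulation; 100% = median of stimulated DMSO wells and 0% = no signal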
STAT1 act-2 = activates STAT1, counter-screen to STAT3 activators. shares compounds with STAT3 act-1. NIH 3T3 STAT1-luciferase reporter, IFN-gamma, luminescence. activation (% of control), % at 5.7 µM. hit rate 13% among 1,200;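 active = activation above the solvent-only control well mean plus 3 SD, set per screening run, cut at about 120% in these data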;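 note: 100% = IFN-gamma with DMSO median signal so 100% means no change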
Numbers without * were called inactive; / = no result given.

SMILES	STAT1 inh	STAT3 blocker	STAT3 act-1	STAT1 act-1	NF-kB expr up	APP 5'UTR act	STAT3 act-2	NFkB act STAT3ct	STAT1 act-2
CCC1(c2ccc(F)cc2)NC(=O)N(CC(=O)Nc2ccc(S(N)(=O)=O)cc2)C1=O (stereo not given)	-7	-3	104	104	1.3	1	/	/	/
Cc1ccc(-c2ccc(/C=N/c3ncn[nH]3)o2)cc1Cl	-11	-12	111	112	1.1	3	/	/	/
COc1ccccc1/C=C1\SC(=S)N(CC(=O)Nc2nnc(C)s2)C1=O	-8	-8	111	104	1.1	7	/	/	/
Cc1ccccc1NC(=O)c1cc(C(=O)c2cc(Cl)ccc2O)cn(-c2ccccc2C)c1=O	-23	-5	108	121	0.6	13	/	/	/
Cc1ccc(/C=N/NC(=O)c2cccs2)s1	-29	2	102	126	2.6	43	/	/	/
CCOc1ccc(N(C(=O)c2ccccc2Cl)C2=NC(C)(C)CS2)cc1	-18	0	101	117	1.4	15	/	/	/
O=C(Cc1ccc(F)cc1)Nc1cccc(-c2cn3c(n2)SCC3)c1	-8	13	93	105	0.69	-9	/	/	/
FC(F)(F)c1cc(Cl)c2nc(-c3ccccc3)cn2c1	-26	-73	158*	123	11*	164*	173*	140*	202*
Cc1ccc(-n2nc(C)c3c2OC(N)=C(C#N)C3c2ccoc2)cc1 (stereo not given)	6	-85	177*	95	0.81	2	153*	104	91
Cc1csc(NC(=O)/C=C/c2ccc(C)o2)n1	-17	0	99	116	1.8	88	/	/	/
CCOC(=O)c1cnn(-c2ccccc2)c1-n1cccc1C(=O)C(=O)Nc1ccccc1	-6	-8	112	106	1.4	23	/	/	/
CCOCCCNC(=O)C(NC(=O)Cc1cccs1)c1ccccc1 (stereo not given)	-3	12	96	102	0.98	2	/	/	/
CCOc1ccccc1CN1CCN(Cc2cc3ccccc3[nH]2)CC1CCO (stereo not given)	20	-36	136*	81	0.67	2	150*	98	94
COc1cc(OC)cc(-c2nnc(SCC(=O)Nc3cc(C)on3)o2)c1	0	6	99	100	/	8	/	/	/
COc1cc(/C=N/NC(=S)NC(C)C)ccc1OCC(=O)Nc1c(C)cc(C)cc1C	7	-60	147*	94	1.2	0	137*	99	102
O=[N+]([O-])c1ccc(COn2nnc3ccccc32)cc1	-20	19	88	115	1.1	-12	/	/	/
CCc1cccc(NC(=O)c2cc(S(=O)(=O)N(C)C)ccc2N2CCCC2)c1	-8	5	98	105	0.89	-16	/	/	/
O=C(Cc1cccc2ccccc12)Nc1nc2ccccc2[nH]1	2	-10	107	98	1	-9	/	/	/
Cc1ccc(OCC(=O)Nc2ccc(N(C)C)cc2)cc1	9	5	100	91	1	12	/	/	/
CCOC(=O)c1cccnc1SCc1cc(=O)n2ccccc2n1	2	-40	138*	98	1.1	-7	129	103	96
COC(=O)c1[nH]c2ccccc2c1NC(=O)Oc1ccccc1	3	-58	159*	97	1.2	11	160*	111	115
CC1=C(C)/C(=N/OC(=O)c2cccc([N+](=O)[O-])c2)C=CC1=O	11	2	101	94	1.1	-5	/	/	/
N#C/C(=C(/O)CSc1ncn[nH]1)c1nc2ccccc2[nH]1	8	-47	143*	93	0.76	-11	152*	107	100
CCCOc1ccc(C(=O)Nc2ccc(N3CCN(C(C)=O)CC3)cc2)cc1	11	17	87	90	1	14	/	/	/
N#C/C(=C(/O)COC(=O)CCc1ccc(S(=O)(=O)N2CCOCC2)cc1)c1nc2ccccc2[nH]1	16	-55	149*	86	2.6	8	144*	102	86
SMILES	STAT1 inh	STAT3 blocker	STAT3 act-1	STAT1 act-1	NF-kB expr up	APP 5'UTR act	STAT3 act-2	NFkB act STAT3ct	STAT1 act-2
Cc1cc(-c2sccc2Br)nc(-n2cccc2)n1	-1	-42	139*	98	1.1	10	150*	107	93
CCOc1ccccc1-c1nnc(SCC(=O)NC2CC3CCC2C3)n1CC (stereo not given)	-6	-60	160*	105	0.96	1	169*	127*	162*
COc1ccc(N=Cc2sc3ccccc3c2Cl)cc1	-29	-40	137*	126	1.5	-6	110	115	132*
CCOC(=O)c1c2n(c3ccc(O)cc13)CCC2	-2	-72	163*	102	1.1	7	82	104	102
CCc1cccc(C)c1NC(=O)CSc1nnc(CCCOc2ccc(Cl)cc2Cl)n1C	9	-12	108	94	1.1	-14	/	/	/
S=C(NCCSCc1ccc(Cl)cc1Cl)Nc1ccccc1	3	22	90	98	1	4	/	/	/
Cn1c(C(C#N)C(=O)Cc2cccc3ccccc23)nc2ccccc21 (stereo not given)	-3	4	102	102	1.2	11	/	/	/
CCCc1cc(=O)n2[nH]c(C)nc2n1	-8	-54	153*	107	1.1	-15	108	102	93
COc1cccc(OC2OC3COC(C)(C)OC3C(O)C2NC(C)=O)c1 (stereo not given)	-3	6	100	102	1	15	/	/	/
O=C(c1cccc([N+](=O)[O-])c1)N1CCOCC1	2	7	93	98	1.3	15	/	/	/
Cc1ccc(O)c(-c2cc(-c3cccc(Br)c3)n[nH]2)c1	-7	5	100	107	2.1	33	/	/	/
Cc1cccc(C2c3[nH]c4ccccc4c3CCN2Cc2cccn2-c2ncccn2)c1 (stereo not given)	4	-54	149*	95	1.1	16	156*	106	98
CC1CC(C)CN(CC(=O)N2CCOCC2)C1 (stereo not given)	0	3	102	99	1.1	-23	/	/	/
c1csc(-c2ccnc3ncnn23)c1	7	24	81	93	1.1	23	/	/	/
CCOC(=O)c1ccc(NC(=S)NCCCN2CCCCC2)cc1	-5	12	99	104	1.1	10	/	/	/

Screens deposited in PubChem BioAssay by several laboratories.
